Screening results: PubChem, several laboratories
Runt-SMMHC FRET – Runt domain-CBFb-SMMHC interaction inhibition. 220,000 compounds, 0.74% hits. inhibition, % at 20 µM. Q01196+Q13951. Cerulean-Runt/Venus-CBFb-SMMHC FRET ratio 530/480, 1 h;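 active means mean inhibition across duplicate retests at 20 µM reaching about 50%, limit read from the data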;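 further: 0% = DMSO wells and 100% = wells with excess untagged CBFb-SMMHC; inhibitors lower the FRET ratio by blocking Runt binding to CBFb-SMMHC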
Target sequence (Q01196 whole entry, looked up, the tested form may be a part): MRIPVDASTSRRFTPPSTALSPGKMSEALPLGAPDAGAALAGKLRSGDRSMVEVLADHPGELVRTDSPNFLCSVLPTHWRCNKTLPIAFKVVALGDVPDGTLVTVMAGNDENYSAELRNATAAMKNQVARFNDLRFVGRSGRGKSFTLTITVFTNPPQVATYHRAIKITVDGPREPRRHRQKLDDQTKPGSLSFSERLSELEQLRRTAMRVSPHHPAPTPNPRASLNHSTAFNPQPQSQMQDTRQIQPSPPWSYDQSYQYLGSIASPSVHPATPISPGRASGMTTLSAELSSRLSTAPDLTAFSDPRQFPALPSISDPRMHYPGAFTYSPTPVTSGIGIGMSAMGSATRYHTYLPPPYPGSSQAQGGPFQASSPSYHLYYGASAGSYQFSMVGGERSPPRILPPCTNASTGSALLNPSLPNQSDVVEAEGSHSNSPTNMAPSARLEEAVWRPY
Target sequence (Q13951 whole entry, looked up, the tested form may be a part): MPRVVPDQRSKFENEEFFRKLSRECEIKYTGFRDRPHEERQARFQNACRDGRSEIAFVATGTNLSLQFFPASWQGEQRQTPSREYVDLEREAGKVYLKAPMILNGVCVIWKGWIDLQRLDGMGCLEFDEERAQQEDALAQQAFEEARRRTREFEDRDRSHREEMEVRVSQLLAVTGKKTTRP
RanGTP-Imp inh – inhibitors of RanGTP-importin-beta interaction, primary screen, biochemical, FRET, CFP-Ran, YFP-importin-beta, homogeneous; cell-free CFP-Ran/YFP-importin-beta FRET ratio; inhibition, % (concentration not given with the values); 300,000 compounds, 1.1% hits; AID 2216;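 active means more than half of the replicate wells show a fall in the fluorescence ratio signal beyond about 16%, limit read from the data, passing the limit was not always enough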;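 further: 0% = DMSO wells and 100% = Ran loaded with GDP instead of GTP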
Rce1 inh – blocks yeast Ras-converting enzyme; calls only; Q03530; AID 2563; yeast membranes, quenched prenylated peptide cleavage fluorescence; 290,000 compounds, 0.27% hits;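 active means fall in fluorescence gain of 50% or more versus controls, with final raw signal at or below 3038400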;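 further: plate controls were neutral control wells for no effect and wells lacking membranes for full effect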
Vif imaging – inhibitors of HIV Vif; 340,000 compounds, 0.35% hits; inhibition, % at 7.49 µM; HEK293T cells, Vif self-association by quenched fluorescence, imaging, 24 h; in the data active means inhibition above about 50%, passing the limit was not always enough
Runt-CBFb FRET – blocks binding of human RUNX1 Runt domain to CBFb; 220,000 compounds, 0.46% hits; Cerulean-Runt/Venus-CBFb FRET ratio 530/480, 1 h; Q01196+Q13951; inhibition, % at 20 µM;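 active means inhibition over about 50% at 20 µM in the single-dose screen, limit read from the data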;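 further: 0% = DMSO wells and 100% = excess unlabeled CBFb competitor control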
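System: Cerulean-labeled Runt domain protein | Quantity: 100 nM of each labeled protein | Schedule: 1 h compound exposure, room temperature | Detection: Fluorescence energy transfer, 422 nm excitation, 530/480 nm emission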
The depositor's hits bear a star; i = inactive; . = not tested or not shown; + = active, no number. In the library only some 1.7% were active in any assay of this set; here they are far more common.

SMILES | Runt-SMMHC FRET | RanGTP-Imp inh | Rce1 inh | Vif imaging | Runt-CBFb FRET
Cc1cccn2c(=O)c(C=O)c(N3CC(C)OC(C)C3)nc12 (stereo unspecified) | -6.5 | 0.0 | i | -0.4 | 1.8
CC1(c2nnc(-c3cccc(Cl)c3)o2)CC(c2cccc(F)c2)=NO1 (stereo unspecified) | . | -0.6 | + | . | .
COc1ccc(C2C3=C(CCCC3=O)N(CC(=O)O)C3=C2C(=O)CCC3)cc1Cl | . | 111.6* | i | 1.4 | .
CC1(Cc2ccccc2Cl)C(=O)Nc2c(Cl)cccc21 (stereo unspecified) | . | . | . | 7.5 | .
Cc1ccc(C(=O)Nn2cnnc2)cc1 | . | -0.2 | i | 0.6 | .
Oc1c(N=NC(=S)Nc2ccccc2F)c2ccccc2n1Cc1ccccc1Cl | -6.0 | . | + | 15.5 | -1.6
COc1ccc(CNC(=O)COC(=O)c2cc(-c3ccc(Cl)s3)nc3ccccc23)cc1 | -5.6 | 16.6* | i | -18.3 | -1.8
Cc1ccc(N(C)C2=NC(=O)CS2)cc1Cl | . | -1.2 | i | 2.3 | .
COc1ccc(-c2cc3ccccc3n2CC(O)CNCCO)cc1 (stereo unspecified) | -20.9 | -2.6 | + | -1.5 | -14.6
COc1ccc(CCn2c(N)c(S(=O)(=O)c3cccs3)c3nc4ccccc4nc32)cc1OC | 6.3 | -2.3 | i | -7.2 | .
CCOc1ccccc1NC(=O)c1cc2ccccc2oc1=O | . | 4.2 | i | 1.3 | .
Nc1ccc(-c2nc3ccc(C(=O)O)cc3s2)cc1 | 85.7* | -5.8 | i | 5.4 | 35.8
O=C(O)c1ccccc1-c1ccc(/C=C/c2cc(C(F)(F)F)[nH]c(=O)n2)o1 | 87.4* | -463.7 | . | 2.3 | 68.5*
N#Cc1c(-c2ccccc2)cc(-c2ccccc2)nc1SCCC(=O)O | . | 1.6 | i | -4.7 | .
Cc1ccc(C(=O)Oc2ccc3ccc(=O)oc3c2)cc1 | . | -1.5 | i | 9.3 | .
CCN1C(=O)c2cccc3c(S(=O)(=O)NCc4cccnc4)ccc1c23 | 57.2* | 23.4* | i | 0.6 | -23.0
Cc1onc(-c2ccccc2)c1C(=O)N1CCN(c2ccc([N+](=O)[O-])cc2)CC1 | . | 5.6 | i | -0.2 | .
COCCCNC(=O)c1ccc2nc3ccccc3c(=O)n2c1 | 48.5 | 5.6 | i | . | 14.6
Cc1ccc2cc(C#N)c(N3CCCN(C(=O)C4CCCO4)CC3)nc2c1C (stereo unspecified) | 64.3* | 50.1* | i | -2.3 | 6.3
C/C(CC1(O)C(=O)Nc2ccccc21)=N\O (stereo unspecified) | -0.4 | -2.4 | + | 25.9 | -0.3
Cc1cccc(/C=N/NC(=O)Cn2nnnc2N)n1 | 4.6 | 5.2 | i | 3.2 | 1.4
COc1ccccc1Nc1cc2cc(Br)ccc2c(=O)[nH]1 | . | 34.5* | i | -1.9 | .
N#Cc1c(-c2ccccc2)cc(C2CC2)nc1SCC(=O)c1cccs1 | -47.0 | 4.0 | i | 85.9* | -32.2
CCOC(=O)c1cc(CC)sc1NC(=O)COC(=O)c1cc[n+]([O-])cc1 | -0.3 | -2.4 | i | 3.4 | -3.9
O=[N+]([O-])c1ccccc1-c1ccc(/C=N/n2cnnc2)o1 | 15.4 | 0.2 | i | . | 12.0
SMILES | Runt-SMMHC FRET | RanGTP-Imp inh | Rce1 inh | Vif imaging | Runt-CBFb FRET
CN(Cc1ccccc1F)C(=O)CCNC(=O)c1ccc(C(C)(C)C)cc1 | . | . | . | -2.6 | .
CCn1c(SCC(=O)c2ccc(O)c(O)c2)nnc1-c1ccccc1OC | 4.6 | 8.3 | i | . | 2.1
O=C(CN1C(=O)NC2(CCCCC2)C1=O)Oc1ccc2c(C(F)(F)F)cc(=O)oc2c1 | . | 32.7* | i | -4.2 | .
Cc1cccc2c1c1ccc3c(c1n2C)C(=O)C=CC3=O | 36.2 | . | . | 4.1 | 51.8*
CCN(CC)c1ccc2cc(C(N)=O)c(=N)oc2c1 | 92.2* | 150.7* | i | 18.4 | 19.7
CCOC(=O)[C@@H]1[C@H]2COc3ccc(Br)cc3[C@@H]2N2C(=O)N(c3cccc(Cl)c3)C(=O)[C@@]12C | . | . | . | -13.0 | .
CCOC(=O)c1c(C)[nH]c(C(=O)OCC(O)=C(C#N)c2nc3ccccc3[nH]2)c1C | . | . | . | -3.1 | .
